“Also recorded” adds a separate entry of the source.
What was measured:
[1] = system: RGS4 in HEK293-FlpIn-TREx/M3R/RGS4 cells; test: Cell-based calcium signaling assay in M3-R4 cells; set-up: species or system human; conditions: read-out: Cellular Activity IC50, Dox treated, carbachol-stimulated calcium
[2] = target: T1, RGS4 stimulation of Gαi1 (R178M/A326S) GTP hydrolysis (Rattus norvegicus, UniProt P49799); test: Receptor-independent steady-state GTPase acceleration protein assay; assay type: biochemical; conditions: read-out: SS-GAP IC50; 200 nM Δ51 RGS4-MBP, 6 μM Gαi1 (R178M/A326S), 300 μM GTP
T1 sequence (P49799 52-205): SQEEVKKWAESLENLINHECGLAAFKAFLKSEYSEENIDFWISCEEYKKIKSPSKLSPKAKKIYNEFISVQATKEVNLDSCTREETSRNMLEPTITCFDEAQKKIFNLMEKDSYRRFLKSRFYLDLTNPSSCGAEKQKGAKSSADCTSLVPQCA
Procedure, shortened: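 Receptor-independent GTPase: Δ51 RGS4 (residues 52-205)-MBP with His-tagged Gαi1 R178M/A326S. Buffer: 50 mM HEPES pH 7.4, 100 mM NaCl, 0.01% Lubrol, 5 mM MgCl, 10 μg/mL BSA. Test compound in half-log steps, 100 nM–100 μM. Started with GTP; 120 min at room temperature. Quenched with HCl/malachite green plus citrate stabiliser, 20 min, then A630. IC50 by nonlinear regression; three independent experiments, duplicate wells.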

RGS4-Gαo binding [3] = target: T2, RGS4-Gαo binding (Rattus norvegicus, UniProt P49799); test: FCPIA reversibility; conditions: 100 μM compound; for inhibition of RGS4-G-protein binding: FCPIA; for reversibility of RGS4 inhibition: beads washed three times, ten minute washing period
T2 sequence (P49799 52-205): T1 sequence (P49799 52-205)
Procedure, shortened: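 Biotinylated RGS4 on streptavidin Luminex beads preincubated 30 min at room temperature with 100 μM test compound or DMSO, then washed three times in 50 mM HEPES pH 7.4/100 mM NaCl/0.1% lubrol/1% BSA. Beads split: one set re-dosed with 100 μM compound, other DMSO. Each then mixed with AlexaFluor 532-Gαo (30 nM final) plus GDP·AlF4/1 mM MgCl. Binding read by flow cytometry. Three independent experiments.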

RGS7 = target: T3, RGS7 (Homo sapiens, UniProt P49802); test: Multiplexed FCPIA, RGS7; assay type: binding; conditions: 100 nM to 100 μM, RGS7 lacks cysteine residues
T3 sequence (P49802 333-448 limits assumed): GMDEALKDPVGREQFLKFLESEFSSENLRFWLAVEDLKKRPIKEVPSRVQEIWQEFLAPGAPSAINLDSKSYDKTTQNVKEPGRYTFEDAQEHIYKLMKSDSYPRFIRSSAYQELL

RGS4-Gαo binding [4] = target: T2, RGS4-Gαo binding; test: Flow Cytometry Protein Interaction Assay; conditions: read-out: FCPIA IC50, compounds 100 nM-100 μM, three independent experiments
Procedure, shortened: (§1)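 Multiplexed bead assay: biotinylated MBP-Δ51 RGS4, cysteine-free Δ51 RGS4 (seven RGS-box Cys→Ala) and His-tagged RGS8 (61–198) on separate streptavidin Luminex bead sets. Buffer 50 mM HEPES pH 7.4, 100 mM NaCl, 0.1% lubrol, 1% BSA. Test compound (100 nM–100 μM) for 15 min at RT. AlexaFluor532-Gαo (30 nM final) with GDP·AlF4 and 1 mM MgCl for 30 min at RT. Read by flow cytometry; nonlinear regression.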

RGS19 = target: T4, RGS19 (Homo sapiens, UniProt P49795); test: Multiplexed FCPIA, RGS19; assay type: binding; conditions: 100 nM to 100 μM
T4 sequence (P49795 1-206 limits assumed): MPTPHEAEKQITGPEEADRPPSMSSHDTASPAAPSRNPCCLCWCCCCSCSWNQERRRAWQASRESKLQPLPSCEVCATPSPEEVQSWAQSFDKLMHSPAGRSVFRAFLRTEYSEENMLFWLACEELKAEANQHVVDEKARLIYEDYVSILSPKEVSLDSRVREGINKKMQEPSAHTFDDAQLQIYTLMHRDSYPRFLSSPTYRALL
Procedure, shortened: (§2)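 Biotinylated RGS proteins (RGS16 full-length, RGS19 ΔC11, both MBP fusions) were each coupled to separate streptavidin Luminex bead sets and pooled per well. Buffer: 50 mM HEPES pH 7.4, 100 mM NaCl, 0.1% lubrol, 1% BSA. Test compound (100 nM–100 μM) or DMSO added for 15 min at room temperature. AlexaFluor 532-Gαo (30 nM final) with GDP·AlF4/1 mM MgCl added for 30 min. Flow-cytometric binding read; nonlinear regression.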

RGS16 = target: T5, RGS16 (Homo sapiens, UniProt O15492); test: Multiplexed FCPIA, RGS16; assay type: binding; conditions: 100 nM to 100 μM
T5 sequence (O15492 1-202): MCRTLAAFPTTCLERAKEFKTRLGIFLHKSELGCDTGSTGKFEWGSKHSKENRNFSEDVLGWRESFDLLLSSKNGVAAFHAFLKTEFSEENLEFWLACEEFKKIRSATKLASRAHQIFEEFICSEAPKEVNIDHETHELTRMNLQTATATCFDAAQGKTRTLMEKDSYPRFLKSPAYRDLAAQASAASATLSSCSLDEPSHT
Procedure, shortened: as §2

RGS8 = target: T6, RGS8 (Homo sapiens, UniProt P57771); test: Multiplexed FCPIA, RGS8; assay type: binding
T6 sequence (P57771 61-198 isoform P57771-2): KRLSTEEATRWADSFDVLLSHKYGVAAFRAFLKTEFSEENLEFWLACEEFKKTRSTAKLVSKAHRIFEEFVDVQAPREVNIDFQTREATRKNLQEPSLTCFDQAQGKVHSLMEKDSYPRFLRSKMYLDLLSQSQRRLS
Procedure, shortened: as §1

RGS4 (-Cys) = RGS4 (-Cys) (Homo sapiens, UniProt P49798, C132A/C148A/C183A/C197A/C204A/C71A/C95A); test: Multiplexed FCPIA, RGS4 lacking cysteines; assay type: binding
Chain of RGS4 (-Cys) (P49798 52-205 C71A/C95A/C132A/C148A/C183A/C197A/C204A limits assumed, species assumed): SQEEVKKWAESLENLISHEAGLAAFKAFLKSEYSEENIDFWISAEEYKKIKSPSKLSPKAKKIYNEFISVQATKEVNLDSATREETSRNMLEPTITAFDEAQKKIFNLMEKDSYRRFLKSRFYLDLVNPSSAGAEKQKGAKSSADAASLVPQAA
Procedure, shortened: as §1

SMILES	IC50 [1]	IC50 [2]	inhibition of RGS4-G-protein binding (RGS4-Gαo binding [3])	reversibility of RGS4 inhibition (RGS4-Gαo binding [3])	activity towards RGS7 (RGS7)	IC50 (RGS4-Gαo binding [4])	potency difference RGS4 versus RGS19 (RGS19)	activity against RGS16 (RGS16)	Inhibition of Gα binding to RGS8 (RGS8)	Inhibition of Gα binding to RGS4 (-Cys) (RGS4 (-Cys))
Cc1ccc(/C=C2\C(=O)NC(=S)N(c3ccc(F)cc3)C2=O)s1 [CID 1389577]	15 µM	10.9 µM	greater than 85%	more than 50%	showed activity towards RGS7; also recorded: activity was observed	18.3 µM	–	–	–	–
COc1ccc(NC(=O)/C(Cl)=C(/Cl)[S+]([O-])Cc2ccccc2)cn1 (stereo not drawn) [CID 1472216]	–	1.6 ± 0.4 µM	–	–	–	1.7 ± 0.5 µM	–	–	–	–
CN1C(=O)/C(=C\c2ccc(Br)s2)C(=O)NC1=S [CID 1777233]	20 µM	9.4 µM	greater than 85%	more than 50%	–	15.3 µM	2 fold	–	–	–
O=C1NC(=S)N(c2ccccc2F)C(=O)/C1=C\c1cccs1 [CID 1905297]	23.8 µM	35.6 µM	greater than 85%	more than 50%	–	27.9 µM	–	–	–	–
O=C1N=c2ccccc2=C1c1c(O)n(-c2cccc(F)c2)[nH]c1=O [CID 5428579]	35.5 µM	55.8 µM	greater than 85%	more than 50%	showed activity towards RGS7; also recorded: activity was observed	8.2 µM	–	activity was observed	–	–
Br.CCCN1CCc2cc(O)cc3c2[C@H]1Cc1ccc(O)c(O)c1-3 [CID 10069059]	–	–	–	–	–	–	–	–	Inhibition of Gα binding to RGS4 (-Cys) or RGS8 occurred	Inhibition of Gα binding to RGS4 (-Cys) or RGS8 occurred
Br.CN1CCc2cc(O)cc3c2[C@H]1Cc1ccc(O)c(O)c1-3 [CID 11957531]	–	–	–	–	–	–	–	–	Inhibition of Gα binding to RGS4 (-Cys) or RGS8 occurred	Inhibition of Gα binding to RGS4 (-Cys) or RGS8 occurred

Reference: paper PMC3848259 (Cellular signalling, 2013)
